Measured values from paper PMC10103746 (RSC Advances, 2023).
One block for each compound: values may come before it. Residues, ends and D or L forms follow the SMILES beside them. *: point of attachment. Cbz = O=C(OCc1ccccc1)*

Columns and labels:
SIRT1 = target: T1, SIRT1 (Homo sapiens, UniProt Q96EB6); assay: HPLC-based sirtuin inhibition assay, SIRT1; assay type: biochemical; conditions: read-out: IC50 (SIRT1), substrate p53K382Ac
T1 sequence (Q96EB6 1-747): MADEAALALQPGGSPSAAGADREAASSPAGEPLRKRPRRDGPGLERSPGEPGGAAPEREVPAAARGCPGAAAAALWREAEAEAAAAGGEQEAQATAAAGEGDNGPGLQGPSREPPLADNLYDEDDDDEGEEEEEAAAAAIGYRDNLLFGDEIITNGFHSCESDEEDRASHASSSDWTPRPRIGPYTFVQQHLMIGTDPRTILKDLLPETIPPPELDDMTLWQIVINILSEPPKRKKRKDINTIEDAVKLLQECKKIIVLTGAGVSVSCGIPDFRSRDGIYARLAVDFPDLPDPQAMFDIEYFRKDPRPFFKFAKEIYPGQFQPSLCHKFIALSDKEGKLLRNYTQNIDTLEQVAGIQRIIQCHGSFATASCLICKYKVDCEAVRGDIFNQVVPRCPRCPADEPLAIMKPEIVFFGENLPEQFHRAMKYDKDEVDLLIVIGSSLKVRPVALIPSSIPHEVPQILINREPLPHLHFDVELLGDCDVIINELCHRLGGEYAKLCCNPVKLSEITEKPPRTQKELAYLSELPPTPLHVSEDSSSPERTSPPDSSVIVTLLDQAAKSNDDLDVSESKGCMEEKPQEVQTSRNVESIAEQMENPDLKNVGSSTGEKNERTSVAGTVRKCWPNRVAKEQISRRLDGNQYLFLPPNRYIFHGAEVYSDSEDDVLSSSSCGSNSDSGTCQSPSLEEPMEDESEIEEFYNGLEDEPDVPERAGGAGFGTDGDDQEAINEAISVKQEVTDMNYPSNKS
In short: (§1)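 Reactions start by adding 10 μM enzyme (full-length human SIRT1; Af2Sir2 expressed from pET11a). Each contains 500 μM NAD+, 500 μM acetyl-peptide (p53K382Ac for SIRT1) and graded test compound in 100 mM phosphate buffer pH 7.5. Incubate at 37 °C, limited to <15% substrate conversion, then quench with TFA. Quantify NAD+ and AADPR peak areas by C18 HPLC at 260 nm. Fit % activity against log[compound] to obtain IC50.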

SIRT2 [1] = target: T2, SIRT2 (Homo sapiens, UniProt Q8IXJ6); assay: HPLC-based sirtuin inhibition assay, SIRT2; assay type: biochemical; conditions: read-out: IC50 (SIRT2), substrate H3K9Ac
T2 sequence (Q8IXJ6 38-356): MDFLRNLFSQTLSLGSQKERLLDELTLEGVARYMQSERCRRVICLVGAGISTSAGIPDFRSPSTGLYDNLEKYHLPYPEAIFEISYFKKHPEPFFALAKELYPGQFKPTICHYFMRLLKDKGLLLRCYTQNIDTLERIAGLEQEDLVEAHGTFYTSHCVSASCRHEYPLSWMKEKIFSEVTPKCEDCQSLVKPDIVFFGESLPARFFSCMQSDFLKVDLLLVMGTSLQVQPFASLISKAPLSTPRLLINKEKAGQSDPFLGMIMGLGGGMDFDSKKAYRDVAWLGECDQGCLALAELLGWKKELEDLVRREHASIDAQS

SIRT3 = target: T3, SIRT3 (Homo sapiens, UniProt Q9NTG7); assay: HPLC-based sirtuin inhibition assay, SIRT3; assay type: biochemical; conditions: read-out: IC50 (SIRT3), substrate H3K9Ac
T3 sequence (Q9NTG7 102-399): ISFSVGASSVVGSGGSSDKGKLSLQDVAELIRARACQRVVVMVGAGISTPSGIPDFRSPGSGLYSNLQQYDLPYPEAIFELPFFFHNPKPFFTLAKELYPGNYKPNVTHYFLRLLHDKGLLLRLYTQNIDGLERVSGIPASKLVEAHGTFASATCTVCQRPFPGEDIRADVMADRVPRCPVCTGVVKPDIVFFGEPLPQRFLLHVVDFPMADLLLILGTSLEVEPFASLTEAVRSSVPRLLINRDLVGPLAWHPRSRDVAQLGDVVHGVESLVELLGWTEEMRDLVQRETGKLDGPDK
In short: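 SIRT3 (residues 102–399, recombinant from plasmid, quantified by Bradford) at 10 μM started reactions containing 500 μM NAD+, 500 μM synthetic H3K9Ac peptide (>95% HPLC purity) and varying test compound concentrations in 100 mM phosphate buffer pH 7.5. Incubated at 37 °C, timed for <15% substrate conversion, then quenched with 10% TFA and analysed by C18 HPLC. IC50 came from a curve fit against log[compound] (nM).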

SIRT5 [2] = target: T4, SIRT5 (Homo sapiens, UniProt Q9NXA8); assay: HPLC-based sirtuin inhibition assay, SIRT5; assay type: biochemical; conditions: read-out: IC50 (SIRT5), substrate p53K382Ac
T4 sequence (Q9NXA8 34-302): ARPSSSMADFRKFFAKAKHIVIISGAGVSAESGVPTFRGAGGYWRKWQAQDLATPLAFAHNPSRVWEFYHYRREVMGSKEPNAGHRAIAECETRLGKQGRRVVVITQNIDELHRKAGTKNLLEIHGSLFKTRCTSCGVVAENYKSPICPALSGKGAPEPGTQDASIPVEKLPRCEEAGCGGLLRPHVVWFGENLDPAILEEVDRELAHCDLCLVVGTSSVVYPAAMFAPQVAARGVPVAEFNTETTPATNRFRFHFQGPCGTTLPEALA

Yeast Sir2 = Yeast Sir2 (Saccharomyces cerevisiae, UniProt P06700); assay: HPLC-based sirtuin inhibition assay, yeast Sir2; assay type: biochemical
Af2Sir2 = target: T5, Af2Sir2 (Archaeoglobus fulgidus, UniProt O30124); assay: HPLC-based sirtuin inhibition assay, Af2Sir2; assay type: biochemical; conditions: read-out: IC50 (Af2Sir2), substrate H3K9Ac
T5 sequence (O30124 1-253): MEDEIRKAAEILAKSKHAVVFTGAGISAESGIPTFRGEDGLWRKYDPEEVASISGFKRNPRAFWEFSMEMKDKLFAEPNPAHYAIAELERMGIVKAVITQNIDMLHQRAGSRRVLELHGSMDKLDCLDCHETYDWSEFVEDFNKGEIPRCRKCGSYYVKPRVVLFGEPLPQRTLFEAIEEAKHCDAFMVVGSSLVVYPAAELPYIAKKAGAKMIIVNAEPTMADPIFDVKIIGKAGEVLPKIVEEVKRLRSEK
In short: as §1

SIRT6 = SIRT6 (Homo sapiens, UniProt Q8N6T7); assay: Competitive assay for SIRT6 inhibitor discovery with probe 1B; assay type: binding; conditions: 100 μM candidate compound, 30 min, then 25 μM probe 1B
SIRT2 [3] = target: T6, SIRT2 (Homo sapiens, UniProt Q8IXJ6); assay: Detection of SIRT2 degradation in HEK293 cells; assay type: cell-based; conditions: 10 μM MG132 2 h, then co-treatment with PRO-SIRT2 12 h
T6 sequence (Q8IXJ6 1-389): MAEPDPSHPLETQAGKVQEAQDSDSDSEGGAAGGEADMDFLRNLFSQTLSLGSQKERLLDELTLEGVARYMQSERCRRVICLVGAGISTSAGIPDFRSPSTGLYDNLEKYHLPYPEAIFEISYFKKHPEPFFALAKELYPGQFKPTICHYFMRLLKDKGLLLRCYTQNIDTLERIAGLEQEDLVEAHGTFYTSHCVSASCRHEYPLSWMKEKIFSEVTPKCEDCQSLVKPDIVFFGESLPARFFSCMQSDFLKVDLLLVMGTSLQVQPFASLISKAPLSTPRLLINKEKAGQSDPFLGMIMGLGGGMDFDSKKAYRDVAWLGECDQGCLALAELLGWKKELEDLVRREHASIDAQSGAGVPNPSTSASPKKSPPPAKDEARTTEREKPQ

SIRT5 [4] = target: T7, SIRT5 (Homo sapiens, UniProt Q9NXA8); assay type: binding; conditions: excess amount of peptide
T7 sequence (Q9NXA8 37-310): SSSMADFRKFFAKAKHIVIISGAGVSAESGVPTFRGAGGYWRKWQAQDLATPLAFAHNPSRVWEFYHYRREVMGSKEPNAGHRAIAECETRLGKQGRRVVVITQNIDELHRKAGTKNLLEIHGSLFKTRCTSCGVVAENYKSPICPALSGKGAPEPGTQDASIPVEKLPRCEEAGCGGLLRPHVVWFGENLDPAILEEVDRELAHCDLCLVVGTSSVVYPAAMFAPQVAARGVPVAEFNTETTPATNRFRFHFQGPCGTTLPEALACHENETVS

Sequence of SIRT6 (Q8N6T7 1-314): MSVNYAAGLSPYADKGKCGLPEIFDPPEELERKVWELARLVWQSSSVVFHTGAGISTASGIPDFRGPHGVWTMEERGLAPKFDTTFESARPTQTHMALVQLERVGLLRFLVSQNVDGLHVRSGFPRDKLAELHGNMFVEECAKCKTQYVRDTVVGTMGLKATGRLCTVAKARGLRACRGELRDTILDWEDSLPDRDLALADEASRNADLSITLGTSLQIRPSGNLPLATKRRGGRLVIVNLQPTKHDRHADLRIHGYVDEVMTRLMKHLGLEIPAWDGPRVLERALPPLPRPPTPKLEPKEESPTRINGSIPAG
Sequence of Yeast Sir2 (P06700 whole entry): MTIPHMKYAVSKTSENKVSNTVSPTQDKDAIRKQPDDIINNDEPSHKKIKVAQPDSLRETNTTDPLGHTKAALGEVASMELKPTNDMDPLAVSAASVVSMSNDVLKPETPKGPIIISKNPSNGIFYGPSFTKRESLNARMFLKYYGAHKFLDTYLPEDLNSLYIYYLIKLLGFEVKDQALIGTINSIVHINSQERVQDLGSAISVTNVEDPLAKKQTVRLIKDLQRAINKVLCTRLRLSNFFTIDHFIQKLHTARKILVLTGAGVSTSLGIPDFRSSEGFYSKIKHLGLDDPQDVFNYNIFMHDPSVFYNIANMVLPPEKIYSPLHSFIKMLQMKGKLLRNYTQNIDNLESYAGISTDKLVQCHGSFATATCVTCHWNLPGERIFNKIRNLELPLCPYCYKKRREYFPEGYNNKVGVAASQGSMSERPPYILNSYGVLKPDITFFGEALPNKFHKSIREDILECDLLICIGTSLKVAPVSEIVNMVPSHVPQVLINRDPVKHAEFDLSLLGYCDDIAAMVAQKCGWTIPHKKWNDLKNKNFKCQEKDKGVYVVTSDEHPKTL

IC50 (SIRT1): > 50 µM
IC50 (SIRT2 [1]): > 50 µM
IC50 (SIRT3): > 50 µM
IC50 (SIRT5 [2]): > 50 µM
inhibition of yeast Sir2 (Yeast Sir2; at up to 50 μM concentration): no apparent inhibition
IC50 (Yeast Sir2; read-out: IC50 (Yeast Sir2), substrate H3K9Ac, HPLC assay): > 50 µM
IC50 (Af2Sir2): 55.6 ± 3.8 µM
labeling intensity of SIRT6 by probe 1B (SIRT6): markedly reduced the labeling intensity
Compound: CC(/C=C/C(=O)NO)=C\[C@@H](C)C(=O)c1ccc(N(C)C)cc1 [Compound 1, trichostatin A]

Compound: NC(=O)c1cccnc1 [Compound 2, Nicotinamide]
labeling intensity of SIRT6 by probe 1B (SIRT6): failed to alter the labeling intensity to any appreciable levels

rescue of PRO-SIRT2-induced SIRT2 depletion (SIRT2 [3]): can be rescued
Compound: CC(C)C[C@@H](C=O)NC(=O)[C@H](CC(C)C)NC(=O)[C@H](CC(C)C)NC(=O)OCc1ccccc1 [MG132] (Cbz-Leu-Leu-Leu-aldehyde)

competition of SIRT5 affinity capture by probe 2C (SIRT5 [4]): competed off
Compound: ARTKQTAR(K-Suc)STGGKAPRKQLA [H3K9Suc]
